Inconclusive results are not listed.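 How the source made its calls, unless noted: active means RAM network inhibition above 8.4% in each of two replicates, 3 SD over the compound average; inconclusive means above 8.4% inhibition in only one replicate; inactive means 8.4% inhibition or less in each replicate.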
Key:
[1] = S. cerevisiae growth inhibition in permissive medium (OD615), pilot counter-assay for S. cerevisiae lifespan shortening project, permissive growth control (AID 705;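 active means growth inhibition above 25% in both replicates, a cutoff set 3 SD above the mean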); conditions: OD615, 24 h, at 10 µM, stronger effect = higher value
Method in brief: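 System: S. cerevisiae with engineered DeaD lifespan system / Measured by: absorbance (optical density) at 615 nm / Read-out: reduction in yeast growth (OD615) / Times: 4 h cell pre-growth, 24 h exposure at 30 °C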

[2] = S. cerevisiae growth inhibition in restrictive medium, OD615, pilot screen, restrictive growth control, yeast lifespan reduction project (AID 706;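 active means growth inhibition above a set limit, 3 SD over mean compound inhibition, in both replicates, cut at about 43% in these data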;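 further: modified DeaD lifespan yeast strain shifted to restrictive glucose medium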); conditions: OD615, 48 h, at 10 µM, stronger effect = higher value
Method in brief: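 System: Engineered S. cerevisiae DeaD strain | Buffer or medium: Glucose-based CSMM-D restrictive medium | Schedule: 4 h pre-incubation, 48 h exposure at 30 °C | Technique: Optical density at 615 nm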

[3] = doxorubicin toxicity protection in MRP-1 cells – H69AR cells, CellTiter-Glo, duplicate, MRP-1 activator project, pilot screen (AID 807;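 active means viability increase at or above a cutoff of the median across tested compounds plus 3 SD, cut at about 8.5% in these data, passing the limit was not always enough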;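 further: compound pretreatment 18-22 h then 72 h combined with doxorubicin; 0% = doxorubicin alone and 100% = vehicle without doxorubicin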); conditions: H69AR viability with doxorubicin, CellTiter-Glo luminescence; at 10 µM; stronger effect = higher value
[4] = viability of HCT116 without oncogenic beta-catenin – human colon tumor cells, pilot screen (AID 823;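 active means cell viability at or below a set limit in both duplicate runs, the limit being the all-compound median minus 4 SD, cut at about 23% in these data, passing the limit was not always enough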;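 further: 0% = wells killed by 20 µM Hyamine and 100% = untreated DMSO cell wells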); conditions: HCT116 beta-catenin knockout viability, CellTiter-Glo, 60 h; at 10 µM; stronger effect = lower value
[5] = viability of PTEN-null HCT116 cells – cell-based, HCT116 clonal line, CellTiter-Glo, pilot screen (AID 824;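 active means viability at or below 27.92% in each of two runs, the all-compound median minus 4 SD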;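 further: 0% = 20 µM Hyamine control and 100% = vehicle cell control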); conditions: HCT116 PTEN-deleted viability, 60 h, at 10 µM, stronger effect = lower value
[6] = RAM pathway blockade in budding yeast – dse1pr::URA3 reporter, 5-FOA selection, pilot screen (AID 869;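 active means inhibition over a set limit, the all-compound mean plus 3 SD, in both replicate runs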;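 further: 0% = DMSO wells with no growth and 100% = 10 µM 1-NA-PP1 with full growth; RAM network block rescues cells from 5-FOA so hits raise OD615 growth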); conditions: S. cerevisiae dse1pr::URA3 5-FOA growth, OD615, 2 d; at 10 µM; stronger effect = higher value; strain carries analog-sensitive mutant Cbk1 kinase
[7] = RAM signaling pathway blockade in yeast – S. cerevisiae, Pdr1DBD-CYC8 efflux-inhibited sensitized strain, primary screen (AID 1298);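 further: 0% = DMSO untreated cells without growth and 100% = 10 µM 1-NA-PP1 full growth; higher means more yeast growth rescued from 5-FOA killing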; conditions: S. cerevisiae cbk1-as DSE1-URA3 strain, 5-FOA growth OD615, 2 d; at 50 µM; stronger effect = higher value

CS(=O)(=O)N(Cc1ccc(C(=O)NCc2ccco2)cc1)c1ccccc1
inactive: growth inhibition [1] -6.5% | growth inhibition [2] -0.32% | viability increase [3] -3.9% | viability [4] 94% | viability [5] 100% | inhibition [6] -0.1% | RAM network inhibition [7] 4.76%

Cc1ccccc1NC(=O)C1CC(Cl)=CCC1C(=O)O (stereo unspecified)
inactive: growth inhibition [1] -2.29% | growth inhibition [2] -0.385% | viability increase [3] -0.5% | viability [4] 101% | viability [5] 96.9% | inhibition [6] 1.52% | RAM network inhibition [7] 6.8%

CCCCCCN1C(=O)C(O)=C(C(C)=O)C1c1ccc(Cl)cc1 (stereo unspecified)
inactive: growth inhibition [1] -6.47% | growth inhibition [2] 7.25% | viability increase [3] 0.3% | viability [4] 106% | viability [5] 100% | inhibition [6] -0.245% | RAM network inhibition [7] 8.31%

COc1nc(NC(C)(C)C)nc(Oc2ccc(=O)n(C)n2)n1
inactive: growth inhibition [1] -0.24% | growth inhibition [2] -10.7% | viability increase [3] 0.23% | viability [4] 102% | viability [5] 96.5% | inhibition [6] 0.495% | RAM network inhibition [7] 5.11%

COc1ccc(C2C=C(c3ccccc3)Nc3nnnn32)cc1 (stereo unspecified)
inactive: growth inhibition [1] -5.09% | growth inhibition [2] 5.53% | viability increase [3] 0.19% | viability [4] 95.3% | viability [5] 90.3% | inhibition [6] 0.855% | RAM network inhibition [7] 5.93%

COCCCNc1oc(-c2ccccc2F)nc1C#N
inactive: growth inhibition [1] -13.2% | growth inhibition [2] -15.9% | viability increase [3] 2.02% | viability [4] 105% | viability [5] 97.2% | inhibition [6] -0.74% | RAM network inhibition [7] 0.89%

COCCNC(=O)Cn1cnc2c1c(=O)n(C)c(=O)n2C
inactive: growth inhibition [1] -16.3% | growth inhibition [2] -12.6% | viability increase [3] -0.95% | viability [4] 97.6% | viability [5] 98.3% | inhibition [6] 1.23% | RAM network inhibition [7] 3.4%

N#CC1=C2SCN(Cc3ccccc3)CN2C(=O)CC1c1ccccc1F (stereo unspecified)
inactive: growth inhibition [1] -3.35% | growth inhibition [2] 15.7% | viability increase [3] -4.34% | viability [4] 90.4% | viability [5] 88.4% | inhibition [6] 1.01% | RAM network inhibition [7] 2.49%

O=C(CSc1nnc(Cc2cc(=O)[nH]c(=O)[nH]2)n1-c1ccc(Cl)cc1)NC1CCCC1
inactive: growth inhibition [1] -14.1% | growth inhibition [2] -17.7% | viability increase [3] -0.76% | viability [4] 108% | viability [5] 104% | inhibition [6] 1.92% | RAM network inhibition [7] 0.32%

Cn1c(=O)c2c(nc(NCc3ccccc3)n2C)n(C)c1=O
inactive: growth inhibition [1] -4.99% | growth inhibition [2] -2.69% | viability increase [3] -1.73% | viability [4] 99.6% | viability [5] 95.4% | inhibition [6] 0.45% | RAM network inhibition [7] 1.42%

CCOc1ccc2[nH]c(C)c(CN3CCOCC3)c(=O)c2c1
inactive: growth inhibition [1] 0.82% | growth inhibition [2] -5.17% | viability increase [3] -1.13% | viability [4] 96.5% | viability [5] 99% | inhibition [6] 1.96% | RAM network inhibition [7] 2.56%

CCSc1nnc(NC(=O)C(C)C)s1
inactive: growth inhibition [1] 3.02% | growth inhibition [2] -5.11% | viability increase [3] 1.51% | viability [4] 100% | viability [5] 109% | inhibition [6] 0.765% | RAM network inhibition [7] 0.89%

O=C(CSc1nnc(COc2ccccc2)o1)Nc1nccs1
inactive: growth inhibition [1] 6.56% | growth inhibition [2] 4.11% | viability increase [3] -2.31% | viability [4] 95.6% | viability [5] 96.4% | inhibition [6] 1.78% | RAM network inhibition [7] 3.24%

Cc1ccc(CNC(=O)CCCNS(=O)(=O)c2cccc3nonc23)cc1
inactive: growth inhibition [1] -4.66% | growth inhibition [2] 0.525% | viability increase [3] -1.25% | viability [4] 101% | viability [5] 101% | inhibition [6] -0.185% | RAM network inhibition [7] 3%

CCCOC(=O)c1cccc(NC(=O)C(C)(C)C)c1
inactive: growth inhibition [1] -17.4% | growth inhibition [2] -14.3% | viability increase [3] 0.9% | viability [4] 98.7% | viability [5] 98.8% | inhibition [6] -0.725% | RAM network inhibition [7] 1.87%

CCCN(CCC)S(=O)(=O)c1ccc(C(=O)NCc2ccc3c(c2)OCO3)cc1
inactive: growth inhibition [1] -12.9% | growth inhibition [2] -18.8% | viability increase [3] -3.62% | viability [4] 94.5% | viability [5] 80.3% | inhibition [6] 2.21% | RAM network inhibition [7] 4.05%

O=C(O)c1cccc(NS(=O)(=O)c2cccc3cccnc23)c1
inactive: growth inhibition [1] -3.04% | growth inhibition [2] -3.79% | viability increase [3] 0.96% | viability [4] 103% | viability [5] 99.8% | inhibition [6] 0.655% | RAM network inhibition [7] 4.37%

N#C/C(=C(/O)CN1C(=O)c2ccccc2C1=O)c1nc2ccccc2[nH]1
inactive: growth inhibition [1] -9.93% | growth inhibition [2] -4.08% | viability increase [3] 0.55% | viability [4] 100% | viability [5] 94.4% | inhibition [6] 4.51% | RAM network inhibition [7] 4.04%

COc1cccc(OC)c1C(=O)Nc1ccc2c(c1)OCCO2
inactive: growth inhibition [1] -8.21% | growth inhibition [2] 0.395% | viability increase [3] -0.21% | viability [4] 99.8% | viability [5] 95.9% | inhibition [6] 1.23% | RAM network inhibition [7] 0.51%

N#CCn1c(C2CCCCC2)nc2ccccc2c1=O
inactive: growth inhibition [1] -27% | growth inhibition [2] -22.9% | viability increase [3] -4.23% | viability [4] 90.2% | viability [5] 84.5% | inhibition [6] 0.79% | RAM network inhibition [7] 3.71%

CCO/C(C)=C1\C(=O)N(CC)c2ccccc21
inactive: growth inhibition [1] -9.62% | growth inhibition [2] -5.21% | viability increase [3] -1.57% | viability [4] 96.7% | viability [5] 97.2% | inhibition [6] -0.745% | RAM network inhibition [7] 2.08%

Cc1cc(N2CCOCC2)nc2cc(O)ccc12
inactive: growth inhibition [1] -10.3% | growth inhibition [2] -15.5% | viability increase [3] -1.02% | viability [4] 97.4% | viability [5] 87.6% | inhibition [6] 1.31% | RAM network inhibition [7] 5.97%

CCOC(=O)c1ccc(NC(=O)C23CCC(C)(C(=O)O2)C3(C)C)cc1 (stereo unspecified)
inactive: growth inhibition [1] 1.15% | growth inhibition [2] 4.45% | viability increase [3] 1.07% | viability [4] 93.5% | viability [5] 101% | inhibition [6] -0.095% | RAM network inhibition [7] 5.33%
